# Assay outcomes: PubChem BioAssay, Sanford-Burnham Center for Chemical Genomics
# An excerpt weighted towards active compounds, which were near 1.8% of everything screened.
# DNMT1 block: blocks human DNA methyltransferase DNMT1; 360,000 compounds, 0.83% hits; DNMT1 molecular beacon, Hinp1I cleavage, fluorescence; P26358; inhibition (reported as % activation of signal), % at 10 µM; in the data active = inhibition above about 50%
# LMPTP block: blocks human LMPTP phosphatase | recombinant LMPTP-A, OMFP fluorogenic substrate, fluorescence intensity | inhibition, % at 20 µM | P24666 | 360,000 compounds, 0.22% hits;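 active = compounds that cut the enzyme signal by at least half of the control window in the single-dose screen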;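 note: plate controls were DMSO wells with enzyme plus substrate for no effect and substrate without enzyme for full effect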
# Target sequence (P24666 whole entry, looked up): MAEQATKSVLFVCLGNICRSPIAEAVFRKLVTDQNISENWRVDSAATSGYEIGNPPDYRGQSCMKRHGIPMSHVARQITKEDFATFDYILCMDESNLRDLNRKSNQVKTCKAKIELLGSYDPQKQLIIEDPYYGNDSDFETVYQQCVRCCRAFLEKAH
#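 Assay system: LMPTP-A phosphatase enzyme | Input: 0.625 nM enzyme | Also added: Fluorogenic phosphatase substrate OMFP at 400 µM final | Compound dosing: One test concentration per compound, 20 µM, with 3% DMSO overall | Schedule: 50 min enzyme reaction at room temperature, protected from light | Signal: Fluorescence intensity | Benchmarks: no-enzyme and uninhibited controls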
# SUMO1 PPI mod: modulators of human SUMO1-mediated protein-protein interactions. P63165. SUMO1 binding to a labelled peptide, TR-FRET, 1 h. inhibition, % at 20 µM. 360,000 compounds, 0.33% hits. AID 602429; in the data active = inhibition above about 37%
# Target sequence (P63165 whole entry, looked up): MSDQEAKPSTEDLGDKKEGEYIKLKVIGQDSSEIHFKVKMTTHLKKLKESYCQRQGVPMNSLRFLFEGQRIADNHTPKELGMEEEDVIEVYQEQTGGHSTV
# STEP block: blocks human striatal-enriched tyrosine phosphatase | P54829 | recombinant STEP, OMFP fluorogenic substrate, fluorescence | inhibition, % at 20 µM | 360,000 compounds, 0.25% hits | AID 588621;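 active = inhibition at 20 µM, scaled per plate between control wells, above about 37%, limit read from the data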;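 note: 0% = DMSO with enzyme and substrate and 100% = substrate only without enzyme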
#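 System: isolated STEP enzyme; schedule: 20 min enzyme reaction at room temperature, protected from light; medium: Bis-Tris buffer pH 6.0, 2.5 mM DTT, 0.005% Tween 20; signal: fluorescence, 480/540 nm; dosing: single compound dose of 20 µM, 1% DMSO final; also added: OMFP substrate, 25 µM final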
# Scp1 inh: inhibitors of human Scp-1 phosphatase; Recombinant Scp1, phosphopeptide, malachite green phosphate absorbance; inhibition, % at 20 µM; 340,000 compounds, 0.88% hits;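 active = inhibition above about 50% at 20 µM, limit read from the data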;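 note: plate controls were DMSO wells with enzyme for no effect and wells lacking enzyme for full effect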
# Target sequence (Q9GZU7 76-261 limits assumed): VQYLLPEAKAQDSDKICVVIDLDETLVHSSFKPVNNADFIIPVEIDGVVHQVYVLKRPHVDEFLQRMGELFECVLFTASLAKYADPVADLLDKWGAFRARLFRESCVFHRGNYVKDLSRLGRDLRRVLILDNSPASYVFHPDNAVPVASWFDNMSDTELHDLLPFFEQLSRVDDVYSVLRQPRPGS
#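 Material – SCP-1 phosphatase catalytic domain, residues 76-261 · Buffer or medium – Acidic Tris acetate buffer with magnesium and detergent · Also added – Phospho 17-mer peptide substrate · Compound – single 20 µM dose, 1% DMSO · Times – 45 min room-temperature reaction, 5 min colour, 30 min stabiliser · Technique – Phosphate-binding colour reagent, absorbance read at 630 nm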
# STEP conf: STEP (human) phosphatase inhibition, single concentration confirmation; shares compounds with STEP block; inhibition, % at 20 µM; 520 compounds, 32% hits; recombinant STEP, OMFP fluorogenic substrate, fluorescence; call rule not given here;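 note: 0% = enzyme with substrate plus DMSO and 100% = substrate without enzyme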
# Starred values were filed as active, the others as inactive; . = not tested or not shown; + = active, no number.
SMILES,DNMT1 block,LMPTP block,SUMO1 PPI mod,STEP block,Scp1 inh,STEP conf
O=C(NCc1ccccc1)C1C(=O)Nc2ccccc2C(=O)N1Cc1ccccc1 (configuration not stated),.,-1,-1,.,.,.
COC(=O)C1=CO[C@@H](O[C@@H]2OC(CO)[C@@H](O)[C@@H](O)[C@@H]2O)C2C1CC[C@]2(C)O (some centres not stated),-2,0,1,-4,4,.
CCC/C(=N\NC(=O)C1CC1)c1ccc(Br)cc1,1,1,9,0,-4,.
S=C(NCCN1CCOCC1)C(=S)NCCN1CCOCC1,5,-2,-19,42*,-2,13
COc1ccc(NC(=S)N(CCCN2CCC(C)CC2)Cc2cccs2)cc1Cl,-3,0,-2,56*,-4,27*
COc1cc2c(cc1OC)C(C(=O)O)C(c1ccc(C)o1)N(C)C2=O (configuration not stated),-1,0,2,56*,-4,12
Cc1ccc(-c2nc3ncccc3o2)cc1NC(=O)CC(C)C,2,13,3,85*,3,9.9*
S=C(c1cn(CCOc2ccccc2)c2ccccc12)N1CCCC1,-3,2,-3,97*,9,63*
CC(=NNC(=S)N1CC2CCC(CC2)C1)c1cccc(C)n1,0,2,-2,59*,-2,+
COc1ccc(NC(=S)NCCN2CCC(C)CC2)cc1Cl,-43,-1,-1,90*,-4,79*
Cc1cc(N2CCN(C(=O)c3ccco3)CC2)c2ccccc2n1,0,7,0,71*,-19,0
C/C=C/C=C\C(=O)Nc1cccc(C2=NOC3(C2)C[C@H](C(N)=O)N(C(=O)/C=C/C)C3)c1 (some centres not stated),-19,0,10,0,22,.
CC(=O)OC1CCC2(C)C3CCC4(C)C(C(C)=O)CCC4C3CC3OC32C1 (configuration not stated),-1,1,1,0,-13,.
Oc1ccc(C(=S)N2CCN(Cc3ccccc3)CC2)cc1,0,1,6,62*,3,4
O=C(N/N=C/c1ccc(OC(=O)c2cccc(F)c2)cc1)c1cccnc1,48,57*,21,98*,20,2
COc1cccc(NC(=O)c2cc(-c3ccc(C)o3)nc3ccccc23)c1,25,4,-15,7,42,.
N#Cc1ccc(C(=O)N2CCC3CC2c2cc(-c4ccccc4)ccc23)cc1 (configuration not stated),1,2,8,70*,-8,21
Cc1cc(C(C)(C)C)cc(C)c1CCNC(=O)c1ccc[n+]([O-])c1,1,-1,2,2,-5,.
O=S(=O)(O)c1cc(O)c2cc(Nc3ccccc3)ccc2c1,98*,83*,77*,72*,88*,100*
Cc1cccc(NC(=S)N(C)C)c1C,3,-1,-3,-3,-11,.
O=C(Nc1nnc([C@H]2C[C@H](O)[C@@H](CO)O2)s1)Nc1ccc(F)cc1F,2,-1,-2,-2,.,.
Cc1ccc(C(=O)N/C(=C\c2ccccc2)C(=O)OCc2ccccc2)cc1,-6,2,0,60*,-11,18
NS(=O)(=O)c1ccc(NC(=S)N2CCN(Cc3ccc4c(c3)OCO4)CC2)cc1,-1,-1,-1,92*,-24,25
O=C1CCCc2c1sc1nc3n(c(=O)c21)CCCCC3,7,0,-21,45*,-11,-10
CCOC(=O)c1c(N)sc2c1CCC(CC)C2 (configuration not stated),0,2,-5,1,-3,.
SMILES,DNMT1 block,LMPTP block,SUMO1 PPI mod,STEP block,Scp1 inh,STEP conf
COc1cc(C(=O)NNC(=O)C2CC=CCC2C(=O)O)cc(OC)c1OC (configuration not stated),2,1,3,119*,-5,10
O=C(O)c1ccccc1C(=O)NCC(O)c1ccccc1 (configuration not stated),-1,-1,6,91*,-13,-4
Cc1c(C)c2cc(Cl)c(OCC(=O)NCCCn3ccnc3)cc2oc1=O,5,-2,-10,-1,-5,.
CCOC(=O)C1CCCN(C2=NC(=O)/C(=C/c3ccc(N(C)C)cc3)S2)C1 (configuration not stated),9,6,-62,-4,9,.
COc1ccc(C(=O)NC2CCCc3ccccc32)cc1[N+](=O)[O-] (configuration not stated),1,0,-13,2,-12,.
CC(C)(C)C(=O)Nc1ccc(C(=O)Nc2cccc(Oc3ccc(C(=O)O)c(C(=O)O)c3)c2)cc1,8,-1,13,60*,18,82*
COc1cc(C)c(NC(=O)C(=S)NCCc2ccccc2)cc1C,3,2,1,47*,-4,6
O=C(COC(=O)c1ccccc1Nc1ccccc1)NCc1ccco1,-2,0,2,-1,-7,.
COc1cc(NC(=S)N2CCN(C)CC2)c(OC)cc1Cl,-5,-3,2,42*,-2,28*
O=C1c2cccc3c([N+](=O)[O-])ccc(c23)C(=O)N1CCc1ccccn1,15,1,-23,3,2,.
O=C1N=C(N2CCCC2)S/C1=C\C=C\c1ccccc1,0,3,-25,2,-11,.
O=S(=O)(Nc1ccc(Cl)cc1)c1ccc(N2CCOCC2)c(NC(=S)NCCN2CCOCC2)c1,8,0,0,92*,15,71*
C=C(C)COc1ccc2c(CC)cc(=O)oc2c1,1,0,0,118*,-1,1
CCOc1ccc(S(=O)(=O)NN=C(C)c2cccnc2)cc1,0,4,-1,0,-4,.
CCN(CC)CCNC(C(=O)Nc1cccc(C(C)=O)c1)c1ccccc1 (configuration not stated),0,-1,1,-1,-3,.
COc1ccc(CNC(=O)c2cccnc2)cc1,0,0,3,-1,-8,.
Cc1cc(C)c2nc(-c3ccccn3)cc(C(=O)Nc3ccc(S(=O)(=O)Nc4onc(C)c4C)cc3)c2c1,68*,4,14,41*,28,72*
O=C(O)c1ccc(NC(=S)NC(=O)c2ccc(-c3ccc(Br)cc3)o2)cc1,6,80*,86*,97*,8,11
S=C(NCCCN1CCOCC1)Nc1ccc(Cl)cc1Cl,1,-8,-2,42*,-13,9
OCCc1ccc(O)c(-n2nc3ccccc3n2)c1,0,1,-8,0,-6,.
Cc1ccnc(Nc2cccnc2)n1,7,1,1,2,.,.
O=C(N/N=C/c1cccnc1)c1ccc(NC(=O)c2ccc(Cl)cc2)cc1,19,9,18,53*,3,11
Cc1ccc(C)c(NC(=O)c2cccc(Oc3ccc([N+](=O)[O-])cc3Cl)c2)c1,-2,14,-3,77*,-8,18
CCN1CCN(C(=S)c2ccc(Br)cc2)CC1,-1,0,-2,88*,-4,45*
